In ChEMBL document CHEMBL3351994, “Synthesis and biological evaluation of novel millepachine derivatives as a new class of tubulin polymerization inhibitors” (J Med Chem, 2014):
In brackets after ≈: the same amount, converted by molar mass.

Columns and labels:
HepG2 [1] = experiment: Antiproliferative activity against human HepG2 cells assessed as inhibition of cell proliferation after 48 hrs by MTT assay; assay type: functional, cell-based; settings: hepg2
Method in brief: (§1)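 Cells grown at 37 °C in humidified 5% CO2. K562, C26 and HCT lines in RPMI-1640; other lines in DMEM; both media with 10% FBS, penicillin and streptomycin. 1000 cells/well seeded, incubated overnight, then compound at various doses for 48 h. MTT added for 4 h, formazan dissolved in DMSO, absorbance read at 590 nm. IC50 from dose–response curves, mean ± SEM of at least three independent experiments.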

K562 = experiment: Antiproliferative activity against human K562 cells assessed as inhibition of cell proliferation after 48 hrs by MTT assay; assay type: functional, cell-based; settings: K562, 48 h; method in brief: as §1
[2] = Antiproliferative activity against human HCT116 cells assessed as inhibition of cell proliferation after 48 hrs by MTT assay; assay type: functional, cell-based; settings: HCT-116, 48 h
[3] = Antiproliferative activity against human DLD1 cells assessed as inhibition of cell proliferation after 48 hrs by MTT assay; assay type: functional, cell-based; settings: DLD-1, 48 h; method in brief: as §1
[4] = Antiproliferative activity against human HCT15 cells assessed as inhibition of cell proliferation after 48 hrs by MTT assay; assay type: functional, cell-based; settings: HCT-15, 48 h; method in brief: as §1
MCF7 = experiment: Antiproliferative activity against human MCF7 cells assessed as inhibition of cell proliferation after 48 hrs by MTT assay; assay type: functional, cell-based; settings: MCF7, 48 h; method in brief: as §1
[5] = Antiproliferative activity against human ES2 cells assessed as inhibition of cell proliferation after 48 hrs by MTT assay; assay type: functional, cell-based; settings: ES-2, 48 h
AGS = experiment: Antiproliferative activity against human AGS cells assessed as inhibition of cell proliferation after 48 hrs by MTT assay; assay type: functional, cell-based; method in brief: as §1
U-251 = experiment: Antiproliferative activity against human U251 cells assessed as inhibition of cell proliferation after 48 hrs by MTT assay; assay type: functional, cell-based; settings: U-251, 48 h; method in brief: as §1
[6] = Antiproliferative activity against taxol resistant human […] cells assessed as inhibition of cell proliferation after 48 hrs by MTT assay; assay type: functional, cell-based; settings: A2780, 48 h; method in brief: as §1
[7] = Antiproliferative activity against cisplatin resistant human […] cells assessed as inhibition of cell proliferation after 48 hrs by MTT assay; assay type: functional, cell-based; settings: A2780cisR; method in brief: as §1
[8] = Antiproliferative activity against human HCT8 cells assessed as inhibition of cell proliferation after 48 hrs by MTT assay; assay type: functional, cell-based; settings: HCT-8, 48 h; method in brief: as §1
A2780 = experiment: Resistance index, ratio of IC50 for taxol resistant human […] cells to IC50 for parental human […] cells; assay type: functional
A2780cisR = experiment: Resistance index, ratio of IC50 for cisplatin resistant human […] cells to IC50 for parental human […] cells; assay type: functional
HCT-8 = experiment: Resistance index, ratio of IC50 for taxol resistant human HCT8 cells to IC50 for parental human HCT8 cells; assay type: functional
HepG2 [9] = experiment: Induction of cell cycle arrest in human HepG2 cells assessed as accumulation at S phase phase at 50 nM after 24 hrs by propidium iodide staining based flow cytometry (reference value: 30.6%); assay type: functional
HepG2 [10] = experiment: Induction of cell cycle arrest in human HepG2 cells assessed as accumulation at G2/M phase phase at 50 nM after 24 hrs by propidium iodide staining based flow cytometry (reference value: 11.2%); assay type: functional
HepG2 [11] = experiment: Induction of cell cycle arrest in human HepG2 cells assessed as accumulation at S phase phase at 100 nM after 24 hrs by propidium iodide staining based flow cytometry (reference value: 30.6%); assay type: functional
HepG2 [12] = experiment: Induction of cell cycle arrest in human HepG2 cells assessed as accumulation at G2/M phase phase at 100 nM after 24 hrs by propidium iodide staining based flow cytometry (reference value: 11.2%); assay type: functional
HepG2 [13] = experiment: Induction of cell cycle arrest in human HepG2 cells assessed as accumulation at S phase phase at 200 nM after 24 hrs by propidium iodide staining based flow cytometry (reference value: 30.6%); assay type: functional
HepG2 [14] = experiment: Induction of cell cycle arrest in human HepG2 cells assessed as accumulation at G2/M phase phase at 200 nM after 24 hrs by propidium iodide staining based flow cytometry (reference value: 11.2%); assay type: functional
HepG2 [15] = experiment: Induction of apoptosis in human HepG2 cells assessed as viable cells at 50 nM after 24 hrs by annexin-V-FITC and propidium iodide staining based flow cytometry (reference value: 93.2%); assay type: functional; settings: HepG2, 24 h, read-out: Activity
HepG2 [16] = experiment: Induction of apoptosis in human HepG2 cells assessed as early apoptotic cells at 50 nM after 24 hrs by annexin-V-FITC and propidium iodide staining based flow cytometry (reference value: 3.63%); assay type: functional
Method in brief: (§2)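 HepG2 cells treated with 50, 100 or 200 nM compound or DMSO vehicle for 24 or 48 h at 37 °C. Labeled with annexin-V-FITC and PI and analyzed by flow cytometry. Cells classified as early apoptotic (annexin-V+/PI−), late apoptotic (annexin-V+/PI+) or necrotic (annexin-V−/PI+).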

HepG2 [17] = experiment: Induction of apoptosis in human HepG2 cells assessed as viable cells at 100 nM after 24 hrs by annexin-V-FITC and propidium iodide staining based flow cytometry (reference value: 93.2%); assay type: functional; settings: HepG2, 24 h, read-out: Activity
HepG2 [18] = experiment: Induction of apoptosis in human HepG2 cells assessed as viable cells at 200 nM after 24 hrs by annexin-V-FITC and propidium iodide staining based flow cytometry (reference value: 93.2%); assay type: functional; settings: HepG2, 24 h, read-out: Activity
HepG2 [19] = experiment: Induction of apoptosis in human HepG2 cells assessed as viable cells at 50 nM after 48 hrs by annexin-V-FITC and propidium iodide staining based flow cytometry (reference value: 93.2%); assay type: functional; settings: HepG2, 48 h, read-out: Activity
HepG2 [20] = experiment: Induction of apoptosis in human HepG2 cells assessed as necrotic cells at 100 nM after 48 hrs by annexin-V-FITC and propidium iodide staining based flow cytometry (reference value: 2.16%); assay type: functional; method in brief: as §2
HepG2 [21] = experiment: Induction of apoptosis in human HepG2 cells assessed as late apoptotic cells at 200 nM after 48 hrs by annexin-V-FITC and propidium iodide staining based flow cytometry (reference value: 1.03%); assay type: functional; method in brief: as §2
[22] = Solubility in PBS solution by nephelometry; assay type: physicochemical
Method in brief: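 Maximum soluble concentration in PBS, determined by nephelometry.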

Rattus norvegicus [23] = experiment: Systemic clearance in rat at 2.25 mg/kg, iv; assay type: ADME, organism-based; design: dose 2.25 mg/kg, route intravenous; settings: in vivo
[24] = Volume of distribution at steady state in rat at 2.25 mg/kg, iv; assay type: ADME, organism-based; design: dose 2.25 mg/kg, route intravenous; settings: in vivo, read-out: Vdss
Rattus norvegicus [25] = experiment: AUC in rat at 2.25 mg/kg, iv; assay type: ADME, organism-based, Plasma; design: dose 2.25 mg/kg, route intravenous; settings: in vivo
Method in brief: (§3)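 Rat pharmacokinetics; oral and intravenous dosing, with group sizes of 5, 5 and 4 rats. Parameters derived: systemic clearance, volume of distribution, area under the plasma concentration–time curve, maximum plasma concentration and percent oral bioavailability.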

[26] = Oral bioavailability in rat at 9 mg/kg; assay type: ADME, organism-based; settings: in vivo
Rattus norvegicus [27] = experiment: Systemic clearance in rat at 9 mg/kg, po; assay type: ADME, organism-based; design: dose 9 mg/kg, route oral; settings: in vivo
Rattus norvegicus [28] = experiment: AUC in rat at 9 mg/kg, po; assay type: ADME, organism-based, Plasma; design: dose 9 mg/kg, route oral; settings: in vivo; method in brief: as §3
[29] = Cmax in rat at 9 mg/kg, po; assay type: ADME, organism-based; design: dose 9 mg/kg, route oral; settings: in vivo; method in brief: as §3

`COc1ccc(/C=C/C(=O)c2ccc(OC)c3c2OC(C)(C)C=C3)cc1N` showed an IC50 (HepG2 [1]) of 8 nM, an IC50 (K562) of 18 nM and an IC50 [2] of 21 nM. For the same molecule, the IC50 [3] was 18 nM, the IC50 [4] was 19 nM and the IC50 (MCF7) was 27 nM. It also gave an IC50 [5] of 8 nM, an IC50 (AGS) of 10 nM and an IC50 (U-251) of 24 nM. For the same molecule, the IC50 [6] was 84 nM, the IC50 [7] was 14 nM and the IC50 [8] was 16 nM. For the same molecule, the “Ratio IC50” value (A2780) was 4.2, the “Ratio IC50” value (A2780cisR) was 0.7 and the “Ratio IC50” value (HCT-8) was 9.5. For the same molecule, the Activity (HepG2 [9]) was 23.9%, the Activity (HepG2 [10]) was 19.5% and the Activity (HepG2 [11]) was 27.8%. The Activity (HepG2 [12]) was 37.4%, the Activity (HepG2 [13]) was 19.1% and the Activity (HepG2 [14]) was 43.3%. It also gave a viability at 0.05 µM (HepG2 [15]) of 88.8%, an Activity (HepG2 [16]) of 2.21% and a viability at 0.1 µM (HepG2 [17]) of 74.1%. It also gave a viability at 0.2 µM (HepG2 [18]) of 63.1%, a viability at 0.05 µM (HepG2 [19]) of 66.1% and an Activity (HepG2 [20]) of 5.45%. The Activity (HepG2 [21]) was 34.72%, the solubility kinetic [22] was 8 µg/mL (≈ 21.9 µM) and the CL (Rattus norvegicus [23]) was 20 mL/min/kg. For the same molecule, the Vd [24] was 21 L/kg, the AUC (Rattus norvegicus [25]) was 1810 ng·h/mL and the bioavailability [26] was 28%. The CL (Rattus norvegicus [27]) was 98.3 mL/min/kg, the AUC (Rattus norvegicus [28]) was 2040 ng·h/mL and the Cmax [29] was 519 ng/mL.
